Calls of active or inactive are those of the source.
Key:
[1] = biological target: Muscarinic acetylcholine receptor M3 (Mus musculus) (UniProt Q9ERZ3); experiment: Increase in phosphoinositide (PI) metabolism in A9L-cholinergic receptor, muscarinic 3 expressing cells was measured at 100 uMolar; assay type: functional; conditions: 100 uM
Method in brief: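 A9L fibroblasts transfected with m3 receptor, grown in DMEM with 10% newborn calf serum. Labeled overnight with [3H]myo-inositol, preincubated 5 min at 37 °C in 10 mM LiCl DMEM-Hepes. Compound at 100 μM final, 30 min at 37 °C. Labeled inositol phosphates extracted by ion exchange. Result expressed as percent of the oxotremorine-M response, duplicate determinations.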

[2] = The percent inhibition of cyclic AMP(cAMP) formation in NG108-15 cells expressed in m40AChR was measured; i=inactive (< 2%); conditions: Mus musculus
[3] = biological target: T1, Muscarinic acetylcholine receptor (Rattus norvegicus) (UniProt P08482+P08483+P08485+P08911+P10980); experiment: Evaluated for displacement of [3H]oxotremorine-M binding ([3H]OXO-M) at muscarinic acetylcholine receptor in rat forebrain membranes; assay type: cell membranes; design: concentration or dose not given beside the values; conditions: Membrane
Method in brief: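 Sprague-Dawley rat forebrain membranes. Incubated with 2.7 nM [3H]Oxo-M in 50 mM NaPO4, 2 mM MgCl2, pH 7.4, 20 min at 37 °C. Filtered on glass fiber presoaked in 0.05% polyethylenimine. Nonspecific binding defined with 1 μM atropine. Single concentration 1 μM, triplicate, averaged over two to five trials. Read-out is percent displacement of specific binding.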

[4] = biological target: T1, Muscarinic acetylcholine receptor (Rattus norvegicus); experiment: Displacement of [3H]N-methylscopolamine ([3H]NMS) binding at muscarinic acetylcholine receptor in rat cerebral cortical membranes; assay type: cell membranes; design: concentration or dose not given beside the values; conditions: Membrane
Method in brief: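 Rat (Sprague-Dawley, either sex, 200 g) forebrain membranes, homogenized and washed in 50 mM sodium phosphate pH 7.4. 200-300 μg membrane incubated with 0.5 nM [3H]NMS plus compound (single concentration, 100 μM) in phosphate-buffered saline, 60 min at 37 °C. Filtered on glass fiber, scintillation counted. Nonspecific binding defined with 1 μM atropine. Triplicate. Reported as percent displacement.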

A9 [5] = experiment: Increase in phosphoinositide (PI) metabolism in A9L-m1 cells at 100 uM.; assay type: functional, Mus musculus
[6] = The percent inhibition of cyclic AMP(cAMP) formation in NG108-15 cells at 100 uM.; conditions: Mus musculus
[7] = biological target: T2, cyclic AMP phosphoprotein (Rattus norvegicus) (UniProt Q712U5); experiment: The percent inhibition of cyclic AMP(cAMP) formation in NG108-15 cells expressed in m40AChR was measured; assay type: functional, cell-based; conditions: concentration not given here
T2 sequence (whole entry): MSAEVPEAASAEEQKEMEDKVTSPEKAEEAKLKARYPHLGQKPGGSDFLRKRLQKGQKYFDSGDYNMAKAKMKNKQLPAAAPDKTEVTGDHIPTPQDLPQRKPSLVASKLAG
Method in brief: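 NG108-15 cells expressing m4 receptors; compound at 100 μM. Cyclic AMP inhibition expressed as percent of Oxo-M (100%), average of two or three trials.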

A9 [8] = experiment: The increase in phosphoinositide (PI) metabolism in A9L-m1 cells was measured at 100 uM; i = inactive; assay type: functional, cell-based; conditions: Mus musculus
Method in brief: (§1)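 A9L fibroblasts transfected with m1 or m3 receptor, grown in DMEM with 10% newborn calf serum. Labeled overnight with [³H]myo-inositol, preincubated 5 min at 37 °C in 10 mM LiCl in DMEM-Hepes, then exposed to compound at 100 μM final for 30 min. Inositol phosphates extracted by ion exchange. Result expressed as percent of Oxo-M response; duplicate determinations.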

[9] = biological target: T1, Muscarinic acetylcholine receptor (Rattus norvegicus); experiment: compound was evaluated for displacement of [3H]N-methylscopolamine ([3H]NMS) binding at muscarinic acetylcholine receptor in rat cerebral cortical membranes; i = inactive (< 1%); assay type: cell membranes; conditions: Membrane
Method in brief: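 Rat cerebral cortical membranes, 200-300 μg per tube, incubated with 0.5 nM [³H]NMS and test compound at a single concentration of 100 μM in phosphate-buffered saline, 60 min at 37 °C. Glass fiber filtration and scintillation counting. Nonspecific binding taken with 1 μM atropine and subtracted. Triplicates; result given as percent displacement of specific binding.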

A9 [10] = experiment: The increase in phosphoinositide (PI) metabolism in A9L-m3 cells was measured at 100 uM; i = inactive; assay type: functional, cell-based; conditions: Mus musculus; method in brief: as §1

Sequence of Muscarinic acetylcholine receptor M3 (Mus musculus) (Q9ERZ3 whole entry): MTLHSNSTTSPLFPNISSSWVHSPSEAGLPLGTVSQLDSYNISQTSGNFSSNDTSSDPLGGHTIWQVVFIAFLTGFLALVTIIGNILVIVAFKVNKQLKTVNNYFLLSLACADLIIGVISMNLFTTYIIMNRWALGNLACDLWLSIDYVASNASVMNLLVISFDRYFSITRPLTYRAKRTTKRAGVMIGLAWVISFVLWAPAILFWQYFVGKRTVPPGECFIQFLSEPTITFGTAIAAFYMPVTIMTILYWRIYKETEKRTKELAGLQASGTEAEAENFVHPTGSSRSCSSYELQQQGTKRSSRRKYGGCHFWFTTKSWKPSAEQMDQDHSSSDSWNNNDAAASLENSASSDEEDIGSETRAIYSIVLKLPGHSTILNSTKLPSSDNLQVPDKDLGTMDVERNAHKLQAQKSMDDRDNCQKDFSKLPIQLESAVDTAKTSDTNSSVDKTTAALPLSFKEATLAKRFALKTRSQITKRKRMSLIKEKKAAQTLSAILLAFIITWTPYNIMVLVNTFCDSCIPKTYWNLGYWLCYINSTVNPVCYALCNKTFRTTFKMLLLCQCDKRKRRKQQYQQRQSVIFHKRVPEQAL

In the case of CC(=O)N(C)CC#CCN1CCC(OC(=O)c2ccccc2)C1.O=C(O)C(=O)O (stereo not drawn), the PI turnover [1] is reported as 4, the inhibition [2] is reported as “inactive” and the Displacement [3] is reported as 39.1%. For the same compound, the Displacement [4] was 57.4% and the PI turnover (A9 [5]) was 1.4.

Compound CC(=O)N(C)CC#CCN1CCC1.O=C(O)C(=O)O has an inhibition [6] of 95.7%, a PI turnover [1] of 59.8 and a Displacement [3] of 94%. For the same compound, the Displacement [4] was 38% and the PI turnover (A9 [5]) was 61.3.

CC(=O)N(C)CC#CCN1CCC(OS(=O)(=O)c2ccc(C)cc2)C1.O=C(O)C(=O)O (stereo not drawn) showed an inhibition [6] of 83.6%, a PI turnover [1] of 23.1 and a Displacement [3] of 64.8%. For the same compound, the Displacement [4] was 51.6% and the PI turnover (A9 [5]) was 23.1.

CC(=O)N(C)CC#CCN1CCC(OS(C)(=O)=O)C1.O=C(O)C(=O)O (stereo not drawn) gave an inhibition [6] of 38.5%, a PI turnover [1] of 17.2 and a Displacement [3] of 25.2%. The Displacement [4] was 20.2% and the PI turnover (A9 [5]) was 10.4.

In the case of CC(=O)N(C)CC#CCN1CCC[C@@H]1CF.O=C(O)C(=O)O, the inhibition [6] is reported as 38.6%, the PI turnover [1] is reported as 10.4 and the Displacement [3] is reported as 61.5%. For the same compound, the Displacement [4] was 67.2% and the PI turnover (A9 [5]) was 7.2.

With CC(=O)N(C)CC#CCN1CCC[C@@H]1CO.O=C(O)C(=O)O the PI turnover [1] was 4.8, the inhibition [2] was “inactive” and the Displacement [3] was 39.7%. It also gave a Displacement [4] of 56.2% and a PI turnover (A9 [5]) of 2.6.

Work on CC(=O)N(C)CC#CCN1CCC(F)C1.O=C(O)C(=O)O (stereo not drawn) yielded an inhibition [6] of 8.9%, a PI turnover [1] of 7.9 and a Displacement [3] of 38.1%. The Displacement [4] was 29% and the PI turnover (A9 [5]) was 11.3.

For CC(=O)N(C)CC#CCN1CCC[C@H]1CF.O=C(O)C(=O)O, the PI turnover [1] was 10.6, the inhibition [7] was 62.4% and the Displacement [3] was 50.5%. It also gave a Displacement [4] of 53.8% and a PI turnover (A9 [5]) of 11.1.

For CC(=O)N(C)CC#CCN1CCC(C(=O)O)CC1, the PI turnover (A9 [8]) was “inactive”, the Displacement [9] was “inactive” and the inhibition [6] was 17.5%. For the same compound, the PI turnover [1] was 5.2 and the Displacement [3] was 26.8%.

COC[C@@H]1CCCN1CC#CCN(C)C(C)=O.O=C(O)C(=O)O gave an inhibition [6] of 15.4%, a PI turnover [1] of 5.5 and a Displacement [4] of 52%. For the same compound, the PI turnover (A9 [5]) was 6.2.

In the case of CC(=O)N(C)CC#CCN1CCCC(CO)C1 (stereo not drawn), the PI turnover (A9 [8]) is reported as “inactive”, the PI turnover [1] is reported as 2.8 and the Displacement [3] is reported as 22.4%. It also gave a Displacement [4] of 45%.

With CCOC(=O)C1CCN(CC#CCN(C)C(C)=O)CC1.O=C(O)C(=O)O the PI turnover [1] was 8.8, the inhibition [2] was “inactive” and the Displacement [3] was 32.1%. It also gave a Displacement [4] of 47.5% and a PI turnover (A9 [5]) of 3.3.

CC(=O)N(C)CC#CCN1CCC(CO)CC1.O=C(O)C(=O)O gave an inhibition [6] of 4.8%, a PI turnover [1] of 16 and a Displacement [3] of 14.7%. The Displacement [4] was 10.2% and the PI turnover (A9 [5]) was 8.8.

In the case of CC(=O)N(C)CC#CCN1CCN(CCO)CC1, the PI turnover (A9 [8]) is reported as “inactive”, the PI turnover (A9 [10]) is reported as “inactive” and the inhibition [2] is reported as “inactive”. For the same compound, the Displacement [3] was 22.3% and the Displacement [4] was 9.3%.

CC(=O)N(C)CC#CCN1CCNCC1.O=C(O)C(=O)O showed an inhibition [6] of 16.8%, a PI turnover [1] of 12 and a Displacement [3] of 33.8%. The Displacement [4] was 51.2% and the PI turnover (A9 [5]) was 18.2.

Source: ChEMBL document CHEMBL1125621, “Muscarinic receptor binding and activation of second messengers by substituted N-methyl-N-[4-(1-azacycloalkyl)-2-butynyl]acetamides” (1991)
